The results in this text go back to ChEMBL document CHEMBL4715721, “Synthesis and optimization of novel allylated mono-carbonyl analogs of curcumin (MACs) act as potent anti-inflammatory agents against LPS-induced acute lung injury (ALI) in rats” (Eur J Med Chem, 2016).

Series [1] relates to RAW264.7. Description: Antiinflammatory activity in mouse RAW264.7 cells assessed as decrease in LPS-induced IL-6 secretion at 10 microM incubated for 30 mins followed by LPS stimulation and measured after 24 hrs by ELISA relative to control. It is filed as functional. Conditions: RAW264.7, 24.5 h, time 1470 min. The gist of the method:
(§1)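 RAW264.7 cells in DMEM with 10% FBS at 37 °C, 5% CO₂; pretreated with 10 μM for 30 min, then LPS 0.5 μg/mL for 24 h. Medium TNF-α and IL-6 measured by ELISA and normalized to total protein of viable cells; percent inhibition, mean ± SD of three experiments.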

The nature of series [2]: Cytotoxicity against human HL7702 cells assessed as cell survival rate at 10 uM incubated for 24 hrs by MTT assay. Type of series: cell-based. Conditions: HL7702 (L02) cells, read-out: Activity. The gist of the method: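 HL-7702 human normal hepatic cells exposed to 10 μM compound for 24 h; viability measured by MTT assay and given as survival rate, mean ± SD of three experiments.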
In general terms: Tetrazolium assays rely on reduction of a dye to a coloured formazan, in cell work by metabolically active cells.

Series [3] concerns RAW264.7. As to the kind of experiment: (§2) Cytotoxicity against mouse RAW264.7 cells assessed as cell survival rate at 10 uM. It is filed as cell-based. Conditions: raw264.7, 10 µM.
Series [4] has as its system RAW264.7. Description: Antiinflammatory activity in mouse RAW264.7 cells assessed as decrease in LPS-induced TNF-alpha secretion at 10 microM incubated for 30 mins followed by LPS stimulation and measured after 24 hrs by ELISA relative to control. Type of series: functional. Conditions: RAW264.7, 24.5 h, time 1470 min. In outline: as §1
Background: ELISA stands for enzyme-linked immunosorbent assay.

Series [5] is described as follows: Octanol-water partition coefficient, logP of compound. Type of series: physicochemical.
Series [6] can be described thus: Aqueous kinetic solubility of compound at pH 7.4. Type of series: physicochemical. The conditions noted are these: read-out: Kinetic_solubility.
A short description of series [7]: as §2. Type of series: cell-based. Conditions: RAW264.7 cells, read-out: Activity.
A short description of series [8]: Chemical stability of compound in PBS buffer containing 5% DMSO at pH 7.4 measured every 5 mins for 25 mins by UV-Vis absorption spectral analysis. Type of series: physicochemical. Conditions: pH 7.4, 25 min. In outline: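 Compound diluted from 1 mM stock in phosphate buffer pH 7.4 containing 5% DMSO; UV-visible spectra recorded from 250 to 600 nm at 25 °C in a 1 cm quartz cuvette, every 5 min for 25 min.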

In series [9] the test system is RAW264.7. As to the kind of experiment: Antiinflammatory activity in mouse RAW264.7 cells assessed as decrease in LPS-induced IL-6 secretion incubated for 30 mins followed by LPS stimulation and measured after 24 hrs by ELISA. Type of series: functional, cell-based. The conditions noted are these: dose 1-10 µM, time 1470.0 min. The gist of the method:
(§3)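 RAW264.7 cells seeded at 4.0×10^5/plate overnight; pretreated at 1, 2.5, 5 or 10 μM for 30 min, then with or without LPS 0.5 μg/mL for 24 h. Medium IL-6 and TNF-α measured by ELISA and normalized to total protein; percent of LPS control, mean ± SEM of three independent experiments.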

The subject of series [10] is RAW264.7. Description: Antiinflammatory activity in mouse RAW264.7 cells assessed as decrease in LPS-induced TNF-alpha secretion incubated for 30 mins followed by LPS stimulation and measured after 24 hrs by ELISA. It is filed as functional, cell-based. The conditions noted are these: dose 1-10 µM, time 1470.0 min. In outline:
as §3

In brackets after ≈: the same amount, converted by molar mass.

Regarding `C=CCc1cc(/C=C2\CNC/C(=C\c3ccc(O)c(CC=C)c3)C2=O)ccc1O`, the inhibition (as a rule, the drop in the measured response relative to a control, in per cent) at 10 µM in the series on RAW264.7 [1] worked out at 44.4%. Also, in [2], the viability at 24 h, 10 µM is 77.9%. In the series with RAW264.7 [3], the Activity result is reported as “Non-Toxic”.

Turning to `C=CCc1cc(/C=C2\CN(C(=O)c3ccc(C)cc3)C/C(=C\c3ccc(O)c(CC=C)c3)C2=O)ccc1O`, the inhibition at 10 µM in the series on RAW264.7 [1] worked out at 81.5%. Also, the viability at 24 h, 10 µM in [2] stood at 70.1%. Further, the Activity result with RAW264.7 [3] is listed as “Non-Toxic”.

`C=CCc1cc(/C=C2\CN(C3CC3)C/C(=C\c3ccc(N(C)C)cc3)C2=O)ccc1O`: the inhibition at 10 µM in the series with RAW264.7 [1] stood at 74.4%; in the series with RAW264.7 [4], 35%. Moreover, in series [2], the viability at 24 h, 10 µM was 89.4%. Also, the logP (in general, a log measure of how a compound divides between an organic and an aqueous phase) in [5] was 3.5. Besides, in series [6], the solubility kinetic was 17.1 mg/mL (≈ 41.2 mM).

Turning to `C=CCc1cc(/C=C2\CN(C3CC3)C/C(=C\c3ccc(N(CC)CC)cc3)C2=O)ccc1O`, the inhibition at 10 µM is 71.9% in the series on RAW264.7 [1] and 32.1% in the series on RAW264.7 [4]. In series [2], the viability at 24 h, 10 µM is 94%. The same compound registered a logP in [5] of 4.08.

`C=CCc1cc(/C=C2\CN(C(=O)c3ccc(F)cc3)C/C(=C\c3ccc(O)c(CC=C)c3)C2=O)ccc1O`: the inhibition at 10 µM with RAW264.7 [1] was determined as 86.8%. The viability at 24 h, 10 µM in series [2] was found to be 78%. In addition, the Activity entry with RAW264.7 [3] is “Non-Toxic”.

Regarding `C=CCc1cc(/C=C2\CN(C3CC3)C/C(=C\c3ccc(N4CCCC4)cc3)C2=O)ccc1O`, the inhibition at 10 µM with RAW264.7 [1] was determined as 49.9%; with RAW264.7 [4], 17.6%. Further, in series [2], the viability at 24 h, 10 µM amounted to 95.5%. The compound further displayed a logP in [5] of 4.33.

In the case of `C=CCc1cc(/C=C2\CN(C(=O)c3ccc(Cl)cc3)C/C(=C\c3ccc(O)c(CC=C)c3)C2=O)ccc1O`, the inhibition at 10 µM with RAW264.7 [1] was 89.2%. Further, in [2], the viability at 24 h, 10 µM came out at 66.2%. The viability at 10 µM in series [7] was < 70%.

`C=CCc1cc(/C=C2\CN(S(=O)(=O)c3ccccc3)C/C(=C\c3ccc(O)c(CC=C)c3)C2=O)ccc1O`: the inhibition at 10 µM in the series with RAW264.7 [1] was 24.8%. Besides, the viability at 24 h, 10 µM in [2] is 63.4%. Moreover, the viability at 10 µM in [7] was < 70%.

Consider `C=CCc1cc(/C=C2\CN(Cc3ccccc3)C/C(=C\c3ccc(O)c(CC=C)c3)C2=O)ccc1O`, for which the inhibition at 10 µM in the series on RAW264.7 [1] stood at 45.8%. Further, the viability at 24 h, 10 µM in [2] is 62.1%. In series [7], the viability at 10 µM is < 70%.

With `C=CCc1cc(/C=C2\CN(C)C/C(=C\c3ccc(O)c(CC=C)c3)C2=O)ccc1O`, the inhibition at 10 µM with RAW264.7 [1] amounted to 57.1%. The viability at 24 h, 10 µM in series [2] came out at 80.3%. In the series with RAW264.7 [3], the Activity result is “Non-Toxic”.

On to `C=CCc1cc(/C=C2\CN(C(=O)c3c(Cl)cccc3Cl)C/C(=C\c3ccc(O)c(CC=C)c3)C2=O)ccc1O`, for which, in the series on RAW264.7 [1], the inhibition at 10 µM turned out to be 79.6%. The viability at 24 h, 10 µM in series [2] worked out at 79.6%. Besides, in the series with RAW264.7 [3], the Activity entry is listed as “Non-Toxic”.

As for `C=CCc1cc(/C=C2\CN(C3CC3)C/C(=C\c3ccc(N4CCOCC4)cc3)C2=O)ccc1O`, the inhibition at 10 µM with RAW264.7 [1] worked out at 59.8%; in the series on RAW264.7 [4], 8.19%. In addition, in [2], the viability at 24 h, 10 µM is 94.3%. In series [5], this compound came in with a logP of 3.21. Also, the solubility kinetic in series [6] is 19.4 mg/mL (≈ 42.5 mM).

Turning to `C=CCc1cc(/C=C2\CN(CCC)C/C(=C\c3ccc(O)c(CC=C)c3)C2=O)ccc1O`, the inhibition at 10 µM in the series on RAW264.7 [1] is 76.1%. Besides, the viability at 24 h, 10 µM in series [2] worked out at 75.2%. Also, in the series on RAW264.7 [3], the Activity result was “Non-Toxic”.

With `C=CCc1cc(/C=C/C(=O)/C=C/c2ccc(O)c(CC=C)c2)ccc1O`, the inhibition at 10 µM came to 59.6% with RAW264.7 [1] and 7.15% in the series with RAW264.7 [4]. For the same compound, the viability at 24 h, 10 µM in [2] was 73.3%. Also, in [8], the Stabilty entry is given as “Stable”. In the series on RAW264.7 [3], the Activity result is recorded as “Non-Toxic”.

Take `C=CCc1cc(/C=C2\CN(CC)C/C(=C\c3ccc(O)c(CC=C)c3)C2=O)ccc1O`: in the series on RAW264.7 [1], the inhibition at 10 µM stood at 67.6%. Besides, in series [2], the viability at 24 h, 10 µM came to 79.6%. Further, the Activity result in the series with RAW264.7 [3] was “Non-Toxic”.

Turning to `C=CCc1cc(/C=C2\CN(C3CC3)C/C(=C\c3ccc(O)c(CC=C)c3)C2=O)ccc1O`, the results for the inhibition at 10 µM with RAW264.7 [1] and with RAW264.7 [4] were 77.5% and 39.5%, respectively. Also, the viability at 24 h, 10 µM in series [2] turned out to be 76.2%. Further, the inhibition result with RAW264.7 [9] and in the series with RAW264.7 [10] was “Dose-dependent effect” each time. For the same compound, the Stabilty entry in series [8] is recorded as “Stable”. The Activity result in the series with RAW264.7 [3] is given as “Non-Toxic”.

Consider `C=CCc1cc(/C=C2\CN(C(C)C)C/C(=C\c3ccc(O)c(CC=C)c3)C2=O)ccc1O`, for which the inhibition at 10 µM in the series on RAW264.7 [1] was 71.6%. In series [2], the viability at 24 h, 10 µM was found to be 85.1%. Moreover, the Activity entry with RAW264.7 [3] is reported as “Non-Toxic”.
